The nature of data set [1]: Cytotoxicity against human 30M cells assessed as cell viability after 3 days by Alamar Blue assay. The note with it: 72 h.
For data set [2], the species on record is Homo sapiens. Put plainly: Induction of apoptosis in human 147EF cells assessed as PARP cleavage at 0.1 to 1 uM after 3 hrs by Western blotting analysis. Type of data set: functional, cell-based. In general terms: Immunoblotting shows a protein as a band on a membrane.
The species named for data set [3] is Homo sapiens. Put plainly: Inhibition of AKT phosphorylation in human 147EF cells at 0.1 to 1 uM after 3 hrs by Western blotting analysis. The class given is cell-based.
Data set [4] concerns the target T1, Signal transducer and activator of transcription 3 (Homo sapiens, UniProt P40763). Put plainly: Inhibition of STAT3 phosphorylation at Y705 in human 147EF cells at 0.1 to 1 uM after 3 hrs by Western blotting analysis. Type of data set: cell-based.
Data set [5] in a line: Cytotoxicity against human 67EF cells assessed as cell viability after 3 days by Alamar Blue assay. The note with it: 72 h. Background: The colour change of resazurin is a common sign of viable cells or microbes.
A short description of data set [6]: Cytotoxicity against human 73EF cells assessed as cell viability after 3 days by Alamar Blue assay. The conditions noted are these: 72 h.
Data set [7] is described as follows: Cytotoxicity against human 84EF cells assessed as cell viability after 3 days by Alamar Blue assay. The note with it: 72 h.
Data set [8] is described as follows: Cytotoxicity against human 25EF cells assessed as cell viability after 3 days by Alamar Blue assay. The conditions noted are these: 72 h.
Data set [9] addresses T1, Signal transducer and activator of transcription 3. Description: Competitive binding affinity to STAT3 SH2 domain (unknown origin) assessed as inhibition of interaction with FAMpYLPQTV after 15 to 30 mins by fluorescent polarization assay.
Data set [10] in a line: cells. The conditions noted are these: Homo sapiens, 72 h.
Data set [11] in a line: Cytotoxicity against human 30M cells assessed as cell viability after 8 days by Alamar Blue assay. The class given is functional, cell-based. The conditions noted are these: 192 h.
The nature of data set [12]: Cytotoxicity against human 73M cells assessed as cell viability after 8 days by Alamar Blue assay. Type of data set: functional, cell-based. The conditions noted are these: 192 h.
The species named for data set [13] is Homo sapiens. Put plainly: Inhibition of AKT in human 147EF cells after 6 hrs by Western blotting analysis. The class given is cell-based.
Data set [14] deals with Mitogen-activated protein kinase 3 (Homo sapiens) (UniProt P27361). Description: Inhibition of ERK1 (unknown origin) at 5 uM after 120 mins.
The species entered for data set [15] is Homo sapiens. Description: Inhibition of MAPK in human 147EF cells after 6 hrs by Western blotting analysis. The class given is cell-based.
The target in data set [16] is RAC-alpha serine/threonine-protein kinase (Homo sapiens) (UniProt P31749). Put plainly: Inhibition of AKT1 (unknown origin) at 5 uM after 120 mins.
Data set [17] has as its target Proto-oncogene tyrosine-protein kinase Src (Homo sapiens) (UniProt P12931). Put plainly: Inhibition of Src in human 147EF cells after 6 hrs by Western blotting analysis. The class given is cell-based.
Data set [18] can be described thus: Cytotoxicity against HF2006 cells assessed as cell viability at 5 uM after 3 days by Alamar Blue assay. Type of data set: cell-based. The note with it: human, 72 h. In a few lines: (§1)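 Normal human fetal astrocytes (healthy, non-tumor cells) were exposed to compounds at concentrations up to 5 μM, with viability as the cytotoxicity read-out.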
Data set [19] addresses Tyrosine-protein kinase JAK2 (Homo sapiens) (UniProt O60674). Put plainly: Inhibition of JAK2 (unknown origin) at 5 uM after 120 mins relative to control.
Data set [20] deals with Epidermal growth factor receptor (Homo sapiens) (UniProt P00533). Put plainly: Inhibition of EGFR in human 147EF cells after 6 hrs by Western blotting analysis. Type of data set: cell-based.
Data set [21] addresses Tyrosine-protein kinase JAK1 (Homo sapiens) (UniProt P23458). Put plainly: Inhibition of JAK1 (unknown origin) at 5 uM after 120 mins.
For data set [22], the target named is Tyrosine-protein kinase JAK2 (Homo sapiens) (UniProt O60674). Put plainly: Inhibition of JAK2 in human 147EF cells after 6 hrs by Western blotting analysis. The class given is cell-based.
Data set [23] can be described thus: Cytotoxicity against HF2003 cells assessed as cell viability at 5 uM after 3 days by Alamar Blue assay. Type of data set: cell-based. The note with it: human, 72 h. A digest of the protocol: as §1
Data set [24] deals with Proto-oncogene tyrosine-protein kinase Src (Homo sapiens) (UniProt P12931). Put plainly: Inhibition of c-Src (unknown origin) at 5 uM after 120 mins relative to control.

Calls of active or inactive are those of the source. No cut-off for these calls is given here.

Data on twelve compounds can be found in ChEMBL document CHEMBL3108692, “Potent Targeting of the STAT3 Protein in Brain Cancer Stem Cells: A Promising Route for Treating Glioblastoma” (ACS Med Chem Lett, 2013).

Chain of Tyrosine-protein kinase JAK2 (Homo sapiens) (O60674 whole entry): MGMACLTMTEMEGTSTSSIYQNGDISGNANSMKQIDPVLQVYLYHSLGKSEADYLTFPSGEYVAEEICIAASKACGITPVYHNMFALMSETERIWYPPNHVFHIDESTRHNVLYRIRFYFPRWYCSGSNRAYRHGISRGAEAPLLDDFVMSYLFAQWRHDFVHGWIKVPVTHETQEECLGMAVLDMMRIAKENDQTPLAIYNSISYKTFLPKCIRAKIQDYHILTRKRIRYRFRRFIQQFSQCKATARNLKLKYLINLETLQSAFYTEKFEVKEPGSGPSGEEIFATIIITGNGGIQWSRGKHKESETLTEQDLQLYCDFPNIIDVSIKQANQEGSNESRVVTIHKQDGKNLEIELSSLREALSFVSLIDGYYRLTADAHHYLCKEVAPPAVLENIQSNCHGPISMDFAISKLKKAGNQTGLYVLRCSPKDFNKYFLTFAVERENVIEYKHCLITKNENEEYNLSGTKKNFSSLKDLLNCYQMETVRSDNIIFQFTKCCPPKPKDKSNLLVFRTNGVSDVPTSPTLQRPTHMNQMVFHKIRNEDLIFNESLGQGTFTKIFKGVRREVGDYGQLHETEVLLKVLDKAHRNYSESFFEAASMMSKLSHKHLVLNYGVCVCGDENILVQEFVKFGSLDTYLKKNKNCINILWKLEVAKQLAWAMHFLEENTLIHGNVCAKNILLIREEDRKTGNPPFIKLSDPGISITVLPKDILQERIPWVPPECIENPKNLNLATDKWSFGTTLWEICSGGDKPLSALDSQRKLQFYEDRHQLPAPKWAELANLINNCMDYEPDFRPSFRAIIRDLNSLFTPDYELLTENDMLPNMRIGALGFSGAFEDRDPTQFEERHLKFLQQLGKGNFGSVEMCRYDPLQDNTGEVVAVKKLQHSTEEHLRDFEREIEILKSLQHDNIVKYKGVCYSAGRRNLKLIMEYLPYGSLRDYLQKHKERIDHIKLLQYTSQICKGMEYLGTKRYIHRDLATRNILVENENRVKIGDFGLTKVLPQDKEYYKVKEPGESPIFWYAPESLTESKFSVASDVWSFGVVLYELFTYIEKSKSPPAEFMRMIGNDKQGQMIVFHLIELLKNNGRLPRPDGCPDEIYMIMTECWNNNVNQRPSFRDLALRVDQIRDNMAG
Chain of Proto-oncogene tyrosine-protein kinase Src (Homo sapiens) (P12931 2-536 limits assumed): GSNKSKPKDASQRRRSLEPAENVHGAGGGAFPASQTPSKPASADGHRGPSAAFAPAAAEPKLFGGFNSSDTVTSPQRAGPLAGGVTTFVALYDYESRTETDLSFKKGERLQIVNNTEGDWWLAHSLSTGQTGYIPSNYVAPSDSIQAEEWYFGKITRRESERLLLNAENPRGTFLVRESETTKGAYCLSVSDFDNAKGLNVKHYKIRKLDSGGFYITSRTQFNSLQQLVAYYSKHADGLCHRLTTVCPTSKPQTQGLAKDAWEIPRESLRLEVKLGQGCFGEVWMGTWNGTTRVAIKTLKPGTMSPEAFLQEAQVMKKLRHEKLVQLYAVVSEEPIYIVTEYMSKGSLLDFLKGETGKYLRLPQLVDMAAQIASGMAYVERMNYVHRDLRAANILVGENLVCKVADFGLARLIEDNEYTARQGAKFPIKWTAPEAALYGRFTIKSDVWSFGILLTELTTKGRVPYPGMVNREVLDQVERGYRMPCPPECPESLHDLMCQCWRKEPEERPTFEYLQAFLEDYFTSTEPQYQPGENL
T1 sequence (P40763 whole entry): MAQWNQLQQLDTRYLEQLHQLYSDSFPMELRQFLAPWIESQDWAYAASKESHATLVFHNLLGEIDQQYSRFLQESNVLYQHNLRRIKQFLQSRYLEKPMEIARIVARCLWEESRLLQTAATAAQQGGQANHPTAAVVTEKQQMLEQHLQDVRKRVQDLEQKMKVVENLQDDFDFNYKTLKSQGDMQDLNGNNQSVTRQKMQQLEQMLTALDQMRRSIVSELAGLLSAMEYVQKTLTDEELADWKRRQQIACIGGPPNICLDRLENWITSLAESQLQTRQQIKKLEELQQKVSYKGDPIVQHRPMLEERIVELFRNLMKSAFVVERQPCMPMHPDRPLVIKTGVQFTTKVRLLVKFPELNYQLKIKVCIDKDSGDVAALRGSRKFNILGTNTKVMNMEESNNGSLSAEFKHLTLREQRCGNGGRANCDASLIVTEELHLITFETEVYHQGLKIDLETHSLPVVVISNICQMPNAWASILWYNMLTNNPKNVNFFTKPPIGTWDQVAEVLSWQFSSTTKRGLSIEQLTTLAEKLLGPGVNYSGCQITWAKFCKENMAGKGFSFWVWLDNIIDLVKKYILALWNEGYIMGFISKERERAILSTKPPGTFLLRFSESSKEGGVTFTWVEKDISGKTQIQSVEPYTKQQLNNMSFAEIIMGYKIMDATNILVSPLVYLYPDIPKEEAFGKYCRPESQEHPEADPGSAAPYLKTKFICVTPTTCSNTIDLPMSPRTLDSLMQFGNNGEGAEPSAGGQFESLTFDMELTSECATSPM
Chain of Epidermal growth factor receptor (Homo sapiens) (P00533 whole entry): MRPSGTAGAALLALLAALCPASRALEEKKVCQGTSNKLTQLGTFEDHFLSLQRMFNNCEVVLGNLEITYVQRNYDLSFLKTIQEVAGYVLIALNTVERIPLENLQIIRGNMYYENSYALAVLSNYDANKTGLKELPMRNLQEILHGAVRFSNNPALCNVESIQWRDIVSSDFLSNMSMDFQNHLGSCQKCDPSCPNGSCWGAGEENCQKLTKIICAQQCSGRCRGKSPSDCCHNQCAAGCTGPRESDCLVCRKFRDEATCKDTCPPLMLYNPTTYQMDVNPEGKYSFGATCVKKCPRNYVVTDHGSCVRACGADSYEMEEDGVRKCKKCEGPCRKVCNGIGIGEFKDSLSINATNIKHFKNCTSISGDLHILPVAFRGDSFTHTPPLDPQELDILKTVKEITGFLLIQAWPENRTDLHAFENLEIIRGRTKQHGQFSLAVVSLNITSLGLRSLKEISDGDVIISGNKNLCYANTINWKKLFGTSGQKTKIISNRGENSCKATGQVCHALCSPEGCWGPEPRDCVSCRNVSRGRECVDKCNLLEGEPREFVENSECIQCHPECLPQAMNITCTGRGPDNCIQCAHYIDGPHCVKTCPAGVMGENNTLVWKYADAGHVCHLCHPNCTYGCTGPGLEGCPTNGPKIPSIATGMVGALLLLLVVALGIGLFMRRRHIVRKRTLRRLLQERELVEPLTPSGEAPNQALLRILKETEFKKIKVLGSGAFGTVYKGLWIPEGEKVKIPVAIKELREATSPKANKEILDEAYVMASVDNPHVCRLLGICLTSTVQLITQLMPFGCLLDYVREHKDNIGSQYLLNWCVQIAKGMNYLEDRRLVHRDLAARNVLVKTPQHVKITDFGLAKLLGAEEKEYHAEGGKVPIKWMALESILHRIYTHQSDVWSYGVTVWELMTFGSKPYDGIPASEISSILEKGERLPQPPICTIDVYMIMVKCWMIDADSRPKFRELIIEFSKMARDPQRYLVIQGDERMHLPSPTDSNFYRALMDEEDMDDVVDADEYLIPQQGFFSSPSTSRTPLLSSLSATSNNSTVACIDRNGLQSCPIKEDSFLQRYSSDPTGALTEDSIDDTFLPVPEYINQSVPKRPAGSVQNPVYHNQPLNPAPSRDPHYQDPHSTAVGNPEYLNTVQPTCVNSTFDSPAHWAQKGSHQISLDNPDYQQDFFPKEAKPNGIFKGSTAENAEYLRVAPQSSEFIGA
Chain of RAC-alpha serine/threonine-protein kinase (Homo sapiens) (P31749 whole entry): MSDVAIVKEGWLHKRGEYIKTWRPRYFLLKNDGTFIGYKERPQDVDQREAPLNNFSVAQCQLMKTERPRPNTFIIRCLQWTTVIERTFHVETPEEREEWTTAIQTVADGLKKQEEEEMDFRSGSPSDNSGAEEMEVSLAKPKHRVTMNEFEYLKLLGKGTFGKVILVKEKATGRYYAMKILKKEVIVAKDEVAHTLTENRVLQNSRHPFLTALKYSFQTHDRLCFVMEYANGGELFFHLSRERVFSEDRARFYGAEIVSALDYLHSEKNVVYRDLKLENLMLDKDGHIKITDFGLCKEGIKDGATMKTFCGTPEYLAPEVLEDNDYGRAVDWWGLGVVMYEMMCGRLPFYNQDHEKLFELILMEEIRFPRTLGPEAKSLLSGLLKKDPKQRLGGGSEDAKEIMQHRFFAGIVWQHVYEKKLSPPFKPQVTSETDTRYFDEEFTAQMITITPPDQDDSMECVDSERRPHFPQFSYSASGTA
Chain of Mitogen-activated protein kinase 3 (Homo sapiens) (P27361 whole entry): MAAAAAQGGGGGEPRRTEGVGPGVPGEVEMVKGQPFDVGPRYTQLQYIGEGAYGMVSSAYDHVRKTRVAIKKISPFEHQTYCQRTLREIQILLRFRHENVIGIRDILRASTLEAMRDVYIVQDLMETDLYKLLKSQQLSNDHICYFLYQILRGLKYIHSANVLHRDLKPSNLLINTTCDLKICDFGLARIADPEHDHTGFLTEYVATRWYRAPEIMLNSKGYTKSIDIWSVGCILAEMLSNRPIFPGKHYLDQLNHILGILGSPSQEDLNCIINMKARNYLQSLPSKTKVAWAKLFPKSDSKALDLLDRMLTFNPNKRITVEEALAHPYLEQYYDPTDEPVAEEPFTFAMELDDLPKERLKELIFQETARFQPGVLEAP

By IC50 is commonly meant the concentration that gives 50% inhibition. Usually inhibition stands for the share of the control response that was lost under treatment. `CN(CC(=O)N(Cc1ccc(C2CCCCC2)cc1)c1ccc(C(=O)O)c(O)c1)S(=O)(=O)c1c(F)c(F)c(F)c(F)c1F`: the IC50 in [1] was determined as 2 µM. The outcome in data set [2] was Active. The inhibition entry in data set [3] and in [4] was “Active” in each case.
In general, Ki refers to the equilibrium dissociation constant of an inhibitor or competing ligand from its target. `CN(CC(=O)N(Cc1ccc(C2CCCCC2)cc1)c1ccc(C(=O)O)c(F)c1)S(=O)(=O)c1c(F)c(F)c(F)c(F)c1F`: the IC50 in data set [1] was found to be 0.1 µM; in data set [5], 0.214 µM; in data set [6] it was 0.438 µM; in [7] it was 0.203 µM; in data set [8], 0.592 µM; in data set [10] it was 0.09 µM. Besides, the Ki in data set [9] worked out at 10 µM.
In the case of `C[C@H](NC(=O)/C(C#N)=C/c1cccc(Br)n1)c1ccccc1` [WP 1066], the IC50 stood at 1.8 µM in data set [11] and 2.1 µM in data set [12].
With `CCOC(=O)c1ccc(N(Cc2ccc(C3CCCCC3)cc2)C(=O)CN(C)S(=O)(=O)c2c(F)c(F)c(F)c(F)c2F)cc1`, in [9], the inhibition entry was “inactive”.
With `CN(CC(=O)N(Cc1ccc(C2CCCCC2)cc1)c1ccc(C(=O)OCOC(=O)C(C)(C)C)cc1)S(=O)(=O)c1c(F)c(F)c(F)c(F)c1F`, the inhibition result in [9] is “inactive”.
`CCOP(=O)(Cc1ccc(N(Cc2ccc(C3CCCCC3)cc2)C(=O)CN(C)S(=O)(=O)c2c(F)c(F)c(F)c(F)c2F)cc1)OCC`: the inhibition result in data set [9] is “inactive”.
`CN(CC(=O)N(Cc1ccc(C2CCCCC2)cc1)c1ccccc1)S(=O)(=O)c1c(F)c(F)c(F)c(F)c1F`: in data set [9], the inhibition entry is “inactive”.
For the compound `CCOC(=O)C(=O)Nc1ccc(N(Cc2ccc(C3CCCCC3)cc2)C(=O)CN(C)S(=O)(=O)c2c(F)c(F)c(F)c(F)c2F)cc1`, the inhibition entry in data set [9] is “inactive”.
Regarding `CC(=O)Oc1cc(N(Cc2ccc(C3CCCCC3)cc2)C(=O)CN(C)S(=O)(=O)c2c(F)c(F)c(F)c(F)c2F)ccc1C(=O)O`, the half-inhibitory concentration (IC50) in [1] was 0.1 µM; in data set [5], 0.435 µM; in data set [6], 1.07 µM; in [7], 0.332 µM; in data set [8], 1.15 µM; in data set [10], 0.273 µM. For the same compound, the inhibition result in [13], in [14], in data set [15], in data set [16], in data set [17] and in [20] was “inactive” throughout. The inhibition result in data set [21], in data set [22] and in data set [9] was “inactive” in each case. Besides, the Activity entry in [18] and in [23] was “Non-toxic” in each case. For the same compound, the inhibition in data set [19] and in data set [24] was 50% throughout.
For the compound `CC(=O)OCOC(=O)c1ccc(N(Cc2ccc(C3CCCCC3)cc2)C(=O)CN(C)S(=O)(=O)c2c(F)c(F)c(F)c(F)c2F)cc1`, the inhibition result in [9] was “inactive”.
In the case of `CN(CC(=O)N(Cc1ccc(C2CCCCC2)cc1)c1ccc(C(=O)NO)cc1)S(=O)(=O)c1c(F)c(F)c(F)c(F)c1F`, the inhibition entry in data set [13], in data set [14], in [15], in [16], in data set [17] and in data set [20] was “inactive” throughout. For the same compound, the inhibition result in [21] and in [22] was “inactive” throughout. The Activity result in [18] and in data set [23] was “Non-toxic” in each case. Also, the inhibition in data set [19] and in [24] was 50% in each case.
Regarding `COC(=O)c1ccc(N(Cc2ccc(C3CCCCC3)cc2)C(=O)CN(C)S(=O)(=O)c2c(F)c(F)c(F)c(F)c2F)cc1`, the inhibition entry in data set [9] was “inactive”.
